Where “and” joins values, the source holds several entries; their conditions need not be identical. Equal entries are not always repeated.
Assays:
[1] = Pharmacokinetics of 361 in C57BL/6 mice; format: in vivo; settings: male, C57BL/6, mouse, plasma, 50 mg/kg
[2] = system: MYC target gene expression; test: RNA-seq and RT-qPCR gene expression; format: cell-based, human
Method in brief: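 MYCT58A cells were PC3 transduced with Flag-MYCT58A lentivirus and selected with 1.5 μg/ml puromycin. RT-qPCR used human MYC and 18S rRNA primers. For RNA-seq, PC3 cells were treated for 24 hr in triplicate and RNA was extracted after a PBS wash.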

[3] = Maximum tolerated dose / acute toxicity in mice; format: in vivo; settings: 361-treated mice
[4] = system: pheochromocytoma PC12 cells; test: Cell viability, PC12 cells; format: cell-based; settings: PC12, does not require MYC/MAX dimer for proliferation
Method in brief: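 PC12 cells were grown in F-12K with 2% heat-inactivated FBS and 12.5% horse serum. They were seeded at 1000 to 5000 cells per well in 96-well plates and treated for 2 to 7 days. Read-out was viable-cell count or MTS absorbance at 490 nm.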

[5] = system: Rat1 fibroblasts (HO15.19, TGR.1); test: Cell viability, Rat1 fibroblasts; format: cell-based, rat; settings: HO15.19 vs TGR.1
Method in brief: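 Myc-knockout HO15.19 and wild-type TGR.1 Rat-1 fibroblasts were kept in DMEM with 10% calf serum. They were seeded in 48-well plates at 1000 per well (HO15.19) or 3000 per well (TGR.1). After 2 to 7 days of treatment, viable cells were counted or MTS absorbance was read at 490 nm.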

[6] = target: MYC/MAX interaction (Homo sapiens, UniProt P01106); test: Co-immunoprecipitation and proximity ligation assay in PC3 cells; format: cell-based; settings: 6 μM
MYC/MAX interaction, sequence (P01106 16-454): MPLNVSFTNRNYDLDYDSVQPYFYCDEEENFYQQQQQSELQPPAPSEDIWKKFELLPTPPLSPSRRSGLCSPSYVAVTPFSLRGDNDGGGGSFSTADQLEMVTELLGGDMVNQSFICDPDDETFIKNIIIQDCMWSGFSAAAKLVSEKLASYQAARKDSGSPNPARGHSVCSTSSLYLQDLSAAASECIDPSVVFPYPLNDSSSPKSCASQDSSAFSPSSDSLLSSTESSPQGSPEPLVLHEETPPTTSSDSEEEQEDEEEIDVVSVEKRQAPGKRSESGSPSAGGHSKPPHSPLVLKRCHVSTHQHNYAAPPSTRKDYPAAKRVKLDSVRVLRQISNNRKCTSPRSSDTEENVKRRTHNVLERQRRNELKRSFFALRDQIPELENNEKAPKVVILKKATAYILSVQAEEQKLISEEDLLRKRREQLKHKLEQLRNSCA
Method in brief: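 For PLA, PC3 or PC3 T58A cells were grown in chamber slides and treated for 1 to 2 hr, then fixed in 4% PFA and permeabilised with 0.5% Triton-X. PLA signals per cell were counted by image analysis. For co-IP, cells were lysed in 20 mM Tris-HCl pH 8.0, 100 mM NaCl, 1 mM EDTA and 0.5% NP-40. Pellets were enzymatically sheared for 90 min at 4 °C and precipitates were analysed by western blot.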

With `Cn1nc(C(F)(F)F)cc1-c1ccc(OCc2ccc(Cl)cc2)c(-c2cc(C(F)(F)F)cc(C(F)(F)F)c2)c1O` [Compound 361, 6-((4-chlorobenzyl)oxy)-3-(1-methyl-3-(trifluoromethyl)-1H-pyrazol-5-yl)-3’,5’-bis(trifluoromethyl)-[1,1’-biphenyl]-2-ol] the Cmax ([1]; ip) was 27200 ng/mL and 46 µM, the concentration at 24 hr ([1]; ip) was 12700 ng/mL and 21 µM and the half-life ([1]; ip) was 44 h. The Cmax ([1]; po) was 13900 ng/mL and 23 µM, the concentration at 24 hr ([1]; po) was 9 µM and 5280 ng/mL and the half-life ([1]; po) was 20 h. The “MYC mRNA levels” value [2] was “not altered”, the “expression of MYC target genes CDC25A and MYB” value ([2]; 6 μM, 24 hr, MYCT58A-expressing cells) was “potently suppressed” and the “MYC target gene expression (GSEA, six gene sets)” value ([2]; 6 μM, 24 hr, RNA-seq) was “significantly down regulated in all gene sets”. For the same compound, the “histopathological analysis of major organs” value [3] was “suppression of the splenic white pulp and hepatocyte hypertrophy”, the “effect on cell viability” value [4] was “little effect” and the “sensitivity of Myc knockout versus wild-type fibroblasts” value [5] was “more resistant”. The “MYCT58A/MAX interactions (PLA)” value ([6]; MYCT58A-expressing PC3 cells) was “disrupted” and the “MYC/MAX interaction by co-IP and PLA” value ([6]; PC3 cells, 1 hr) was “disruption of the MYC/MAX interaction”.

Source: article PMC6939458 (Cancer cell, 2019)
